The subject of assay [1] is PSA and FKBP5 gene expression in LNCaP cells. Nature of the assay: AR-target gene expression. Format: cell-based. Particulars: 0.1 nM R1881, 24 hours.
The next assay concerns LNCaP cells. Nature of the assay: LNCaP cell proliferation. Format: cell-based. Particulars: 0.1 nM R1881, 6 days.
A further assay has as its system AR. Particulars: no reference given; cited from earlier work.
The target in assay [2] is T1, progesterone receptor (PR) (Homo sapiens, UniProt P06401).
T1 sequence (P06401 1-933): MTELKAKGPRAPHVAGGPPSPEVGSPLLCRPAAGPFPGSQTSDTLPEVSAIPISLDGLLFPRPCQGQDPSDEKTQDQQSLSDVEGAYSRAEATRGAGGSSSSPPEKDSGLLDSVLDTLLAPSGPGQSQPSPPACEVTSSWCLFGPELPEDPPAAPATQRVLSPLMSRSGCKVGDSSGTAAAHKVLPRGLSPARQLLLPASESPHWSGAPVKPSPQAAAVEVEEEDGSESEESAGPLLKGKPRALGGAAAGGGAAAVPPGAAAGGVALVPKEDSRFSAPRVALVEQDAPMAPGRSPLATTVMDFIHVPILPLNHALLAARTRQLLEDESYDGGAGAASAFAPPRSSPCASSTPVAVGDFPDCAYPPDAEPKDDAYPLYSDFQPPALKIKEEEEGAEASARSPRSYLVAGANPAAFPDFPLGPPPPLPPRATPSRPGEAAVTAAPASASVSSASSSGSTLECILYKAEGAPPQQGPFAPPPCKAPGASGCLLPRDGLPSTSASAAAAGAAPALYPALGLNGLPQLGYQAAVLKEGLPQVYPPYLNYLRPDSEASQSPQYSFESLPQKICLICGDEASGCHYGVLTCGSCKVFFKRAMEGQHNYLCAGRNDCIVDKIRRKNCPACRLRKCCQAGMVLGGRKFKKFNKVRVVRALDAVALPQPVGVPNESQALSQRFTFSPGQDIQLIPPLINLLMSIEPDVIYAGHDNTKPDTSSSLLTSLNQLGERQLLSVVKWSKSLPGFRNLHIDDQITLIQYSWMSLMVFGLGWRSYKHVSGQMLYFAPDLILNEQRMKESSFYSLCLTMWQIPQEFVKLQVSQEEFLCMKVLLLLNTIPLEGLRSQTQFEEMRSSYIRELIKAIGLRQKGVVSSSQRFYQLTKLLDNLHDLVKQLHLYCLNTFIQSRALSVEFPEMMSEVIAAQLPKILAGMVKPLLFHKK
The assay is described as follows: PR transactivation in HEK-293 cells. Format: cell-based. Particulars: HEK-293, progesterone.

Assay [3] deals with F876L-AR in LNCaP-EnzR cells. Nature of the assay: PSA expression in enzalutamide-resistant LNCaP-EnzR cells. It counts as cell-based. Particulars: F876L mutant, 0.1 nM R1881.
Another assay relates to AR-FL in AD1 cells. Nature of the assay: AR full length protein level by Western blot in AD1 cells. It counts as cell-based. Particulars: 24 hours. The procedure, abridged:
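AD1 cells expressing full-length AR were kept for 2 days in medium containing charcoal-stripped serum, then treated for 24 hours. Protein was extracted and Western blotted for AR using the N-terminal AR-N20 antibody, with actin as the loading control.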
(In western blotting, separated proteins are transferred to a membrane and probed.)

The test system of assay [4] is FKBP5 expression in 22RV1 cells. Nature of the assay: AR-V7-dependent FKBP5 expression in 22RV1 cells. It counts as cell-based. Particulars: 22RV1, charcoal stripped serum, 48 hours.
For another assay, the system named is 22RV1 xenograft. Nature of the assay: 22RV1 xenograft in castrated NSG mice. It counts as in vivo.
Assay [5] deals with Pr-3001 patient-derived xenograft. The assay is described as follows: Patient-derived xenograft Pr-3001 in castrated NSG mice. Particulars: over the course of 14 days. Format: in vivo. In outline:
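The CRPC patient specimen was collected in RPMI with penicillin/streptomycin and fungizone, minced, digested with collagenase for 2 hours and washed in serum-free medium. It was implanted subcutaneously as 1 mm³ fragments in castrated NSG mice, n=8–10 per group. At 100–200 mm³, mice were randomized to vehicle or test compound, and tumor volume was measured thrice weekly.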
In general terms: A xenograft is tissue or cells of one species grown in another, often human tumour cells in immunodeficient mice.

A further assay relates to panel of kinases. Nature of the assay: Cross-reactivity with a panel of kinases. It counts as biochemical.
In the next assay the target is T2, PR in T47D cells (Homo sapiens, UniProt P06401).
T2 sequence (P06401 1-933): T1 sequence (P06401 1-933)
The assay is described as follows: PR protein level by Western blot in T47D cells. Format: cell-based. In outline: (§1)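 T47D breast cancer cells were plated in growth medium and treated with a range of test compound doses. PR, ER and actin levels were read by Western blot, with actin as the loading control.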

The next assay deals with ER in T47D cells (Homo sapiens, UniProt P03372). The assay is described as follows: ER protein level by Western blot in T47D cells. Format: cell-based. In outline:
as §1

The target in assay [6] is T3, glucocorticoid receptor (GR) in PC-3 cells (Homo sapiens, UniProt P04150).
T3 sequence (P04150 1-777): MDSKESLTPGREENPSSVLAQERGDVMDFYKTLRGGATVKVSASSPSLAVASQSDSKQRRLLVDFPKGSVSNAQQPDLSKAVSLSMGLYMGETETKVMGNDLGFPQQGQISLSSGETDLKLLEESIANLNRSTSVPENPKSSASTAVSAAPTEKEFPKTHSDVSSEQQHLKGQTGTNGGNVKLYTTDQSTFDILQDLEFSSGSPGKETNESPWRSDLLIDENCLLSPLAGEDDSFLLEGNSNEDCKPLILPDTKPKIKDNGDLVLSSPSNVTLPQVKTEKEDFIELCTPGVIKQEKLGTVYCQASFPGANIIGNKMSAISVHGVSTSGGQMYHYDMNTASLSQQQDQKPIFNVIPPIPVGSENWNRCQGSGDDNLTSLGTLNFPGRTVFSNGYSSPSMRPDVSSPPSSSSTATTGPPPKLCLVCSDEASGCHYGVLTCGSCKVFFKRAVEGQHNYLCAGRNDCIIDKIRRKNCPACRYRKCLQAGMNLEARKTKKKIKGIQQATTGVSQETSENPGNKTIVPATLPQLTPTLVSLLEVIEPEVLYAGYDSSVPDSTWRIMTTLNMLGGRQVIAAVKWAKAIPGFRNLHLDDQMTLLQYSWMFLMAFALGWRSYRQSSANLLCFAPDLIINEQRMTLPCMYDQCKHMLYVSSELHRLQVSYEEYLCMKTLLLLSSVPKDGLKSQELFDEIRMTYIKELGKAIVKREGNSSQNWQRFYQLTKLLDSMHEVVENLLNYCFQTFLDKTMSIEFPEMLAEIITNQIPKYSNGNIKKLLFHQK
Nature of the assay: GR protein level in transiently transfected PC-3 cells. Format: cell-based. Particulars: transient transfection.

Assay [7] deals with AR recruitment to PSA enhancer ARE. The assay is described as follows: ChIP: AR recruitment to the PSA enhancer ARE in LNCaP cells. Particulars: 10 μM pre-treatment 30 minutes, 0.1 nM R1881 2 hours. Format: cell-based.
Assay [8] concerns NDRG1 and MT2A pre-mRNAs in LNCaP cells. Nature of the assay: Early induction of NDRG1 and MT2A pre-mRNAs in LNCaP cells. It counts as cell-based. Particulars: 10 μM, 0.1 nM R1881.

Chain of ER in T47D cells (P03372 whole entry): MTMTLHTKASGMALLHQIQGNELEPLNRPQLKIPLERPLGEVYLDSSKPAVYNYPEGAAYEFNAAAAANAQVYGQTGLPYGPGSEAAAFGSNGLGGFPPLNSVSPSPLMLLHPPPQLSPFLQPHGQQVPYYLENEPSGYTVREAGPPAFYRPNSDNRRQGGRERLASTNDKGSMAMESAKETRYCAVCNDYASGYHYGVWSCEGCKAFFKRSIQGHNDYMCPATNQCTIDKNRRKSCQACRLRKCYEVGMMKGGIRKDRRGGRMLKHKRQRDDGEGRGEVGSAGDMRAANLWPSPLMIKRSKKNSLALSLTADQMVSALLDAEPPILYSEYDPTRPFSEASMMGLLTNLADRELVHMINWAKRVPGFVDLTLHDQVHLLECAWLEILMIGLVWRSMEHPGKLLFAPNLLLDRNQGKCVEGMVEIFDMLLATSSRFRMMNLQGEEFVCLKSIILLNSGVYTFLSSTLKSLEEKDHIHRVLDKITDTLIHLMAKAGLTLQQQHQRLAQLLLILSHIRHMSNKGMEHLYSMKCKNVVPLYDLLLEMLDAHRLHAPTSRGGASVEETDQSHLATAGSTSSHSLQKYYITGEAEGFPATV

Regarding `C[C@@](O)(Cn1ccc2cc(F)ccc21)C(=O)Nc1ccc(C#N)c(C(F)(F)F)c1` [(R)-UT-155], the “inhibition of R1881-induced FKBP5 expression” value in assay [1] is recorded as “at concentrations comparable to that observed with UT-155”. In addition, the “inhibition of LNCaP proliferation” value in the assay on LNCaP cells was “inhibited the proliferation of LNCaP cells”.
Regarding `COc1ccc(/C=C/C(=O)/C=C(O)/C=C/c2ccc(OC)c(OC)c2)cc1OC` [ASC-J9], the “concentrations inducing AR degradation” value with AR is given as “greater than 10 μM”.
As to `C[C@](O)(Cn1ccc2cc(F)ccc21)C(=O)Nc1ccc(C#N)c(C(F)(F)F)c1` [UT-155], the “inhibition of PR transactivation” value in assay [2] is on record as “at concentration comparable to that of the AR”. The “inhibition of PSA expression in LNCaP-EnzR” value in assay [3] is given as “inhibited the expression of PSA”. Further, the “effect on AR expression in AD1 cells” value with AR-FL in AD1 cells was “reduces AR expression”. Moreover, the “inhibition of AR-V7-dependent FKBP5 expression” value in assay [4] was “inhibited”. In the assay on 22RV1 xenograft (100 mg/kg/day s.c.), the “inhibition of 22RV1 xenograft growth” value is recorded as 53%. Besides, in [5], the “inhibition of Pr-3001 growth” value was 40–60%. In the assay with panel of kinases, the “inhibition of kinase activity” value is recorded as “no significant inhibition”. The “effect on PR protein levels” value on PR in T47D cells was “no effect”. Also, the “effect on ER protein levels” value at ER in T47D cells is recorded as “no effect”. For the same compound, the “effect on GR protein levels” value in assay [6] is given as “no effect on GR”. The “inhibition of AR recruitment to the ARE on the PSA enhancer” value in assay [7] is on record as “failed to inhibit”. Besides, the “inhibition of R1881-dependent increase in NDRG1 and MT2A pre-mRNAs at 1 and 2 hours” value in [8] is on record as “failed to inhibit”.
`CNC(=O)c1ccc(N2C(=S)N(c3ccc(C#N)c(C(F)(F)F)c3)C(=O)C2(C)C)cc1F` [enzalutamide, reference compound]: the “effect on growth of 22RV1 tumors” value in the assay with 22RV1 xenograft (30 mg/kg/day s.c.) is on record as “no effect”. Further, the “inhibition of AR recruitment to the ARE on the PSA enhancer” value in assay [7] is listed as “inhibited”.

The values are drawn from publication PMC5890913 (Cancer research, 2017).
